From PMC7106486 (Science translational medicine, 2019)

Assays:
[1] = system: S. aureus USA300 LAC agr type I P3-YFP; assay: S. aureus agr activity, P3-YFP reporter, in vitro; type: cell-based; settings: synthetic peptide, overnight culture
[2] = system: Klk6 and cytokine (Il6, Il17a, Il17f) mRNA in murine skin; assay: Klk6 and cytokine mRNA expression on murine skin; type: in vivo, mouse C57BL/6; settings: synthetic autoinducing peptide 10 μg with S. aureus 1 × 10^7 CFU, 48 hours
In short: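 Male C57BL/6 mice, 8 weeks old, shaved and Nair-depilated (2 min), then rested 48 h. S. aureus USA300 LAC (agr type I, from 18 h cultures in 3% TSB at 37°C), 1 × 10^7 CFU in 3% TSB (100 μl), applied with synthetic autoinducing peptide (10 μg, DMSO) on 2-cm2 gauze under Tegaderm to back skin for 48 h. Applied CFU confirmed next day; n = 5.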

[3] = system: murine back skin treated with S. aureus; assay: Transepidermal water loss; type: in vivo, mouse C57BL/6; settings: synthetic autoinducing peptide 10 μg with S. aureus 1 × 10^7 CFU, 48 hours
In short: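 Back skin of 8-week male C57BL/6 mice depilated (shave plus Nair 2 min), allowed 48 h barrier recovery. S. aureus USA300 LAC agr type I (1 × 10^7 CFU, 100 μl 3% TSB) plus synthetic autoinducing peptide (10 μg, DMSO) applied on 2-cm2 gauze under Tegaderm for 48 h. Transepidermal water loss measured by Tewameter on treated skin; n = 5.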

[4] = system: clinical S. aureus strains expressing PSMα; assay: Protection against clinical S. aureus strains expressing PSMα

Substance: S-Y-N-V-c(C-G-G-Y-F) [S. hominis C5 autoinducing peptide]
- inhibition of S. aureus agr activity (in words) [1]: potently inhibited S. aureus agr activity in a dose-dependent manner
- inhibition of S. aureus agr activity (in words) ([1]; listed as SYNVCGGYF): highly potent inhibitor of S. aureus agr activity
- Klk6 expression on murine skin (in words) [2]: inhibited TEWL, Klk6
- TEWL on murine skin (in words) [3]: inhibited TEWL
- protection against clinical S. aureus strains (in words) [4]: protective against clinical S. aureus strains expressing PSMα
